ChEMBL document CHEMBL3351342, “Synthesis and biological evaluation of phenoxyacetic acid derivatives as novel free fatty acid receptor 1 agonists” (Bioorg Med Chem, 2015)
Calls of active or inactive are those of the source. The rule behind the calls is not given here.

Legend:
[1] = target: T1, Free fatty acid receptor 1 (Homo sapiens, UniProt O14842); test: Agonist activity at human FFA1 expressed in CHO cells assessed as ratio of increase in intracellular Ca2+ concentration in compound treated cells at 100 nM to vehicle-treated cells by Fluo-4 AM based fluorescence assay; assay type: functional, cell-based
In short: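 Same Fluo-4 Ca2+ flux format in CHO cells stably expressing human FFA1. Single screening concentration of 100 nM. Activity expressed as A/B, the Ca2+ increase in compound-treated wells divided by that in vehicle-treated wells. Three independent experiments.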

[2] = target: T1, Free fatty acid receptor 1; test: Agonist activity at human FFA1 expressed in CHO cells assessed as increase in intracellular Ca2+ concentration by Fluo-4 AM based fluorescence assay; assay type: functional, cell-based
In short: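 CHO cells stably expressing human FFA1 (NM_005303), 30,000 cells/well, cultured overnight at 37 °C in 5% CO2. Loaded with 2.5 µg/mL Fluo-4 AM and 2.5 mmol/L probenecid in HBSS for 90 min at 37 °C, washed, then held 10 min in HBSS with probenecid. Ca2+ rise after adding compound at various concentrations read by fluorimetry. EC50 from curve fitting, mean of three determinations.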

Mus musculus [3] = test: Hypoglycemic effect in ICR mouse assessed as improvement in glucose intolerance at 20 mg/kg, po dosed 30 mins before oral glucose challenge by oral glucose tolerance test; assay type: functional, organism-based; design: dose 20 mg/kg
In short: (§1)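 Male ICR mice, 10 weeks old, fasted 12 h and randomized (n = 6). Single oral dose of 20 mg/kg as a suspension in 0.5% methylcellulose (1.0 mL/kg), given 30 min before an oral glucose load of 2 g/kg (20% solution). Blood glucose read by test strip at −30, 0, 15, 30, 60 and 120 min. AUC0–120 min calculated; mean ± SEM.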

[4] = Clearance in Sprague-Dawley rat at 1 mg/kg, iv; assay type: ADME, organism-based; design: dose 1 mg/kg, route intravenous; settings: in vivo
In short: (§2)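 Fasted male SD rats (n = 3). Dosed 1 mg/kg iv (0.5 mg/mL, 2 mL/kg) or 1 mg/kg po (1 mg/mL, 1 mL/kg), both in 0.5% methylcellulose. Tail-vein blood in EDTA sampled from 5 min to 36 h. Plasma proteins precipitated with acetonitrile containing internal standard, then analysed by LC-MS/MS. Parameters derived from mean concentrations at each time point.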

[5] = Volume of distribution in Sprague-Dawley rat at 1 mg/kg, iv; assay type: ADME, organism-based; design: dose 1 mg/kg, route intravenous; settings: in vivo; in short: as §2
Mus musculus [6] = test: Antihyperglycemic effect in type 2 diabetic C57BL/6 mouse assessed as reduction in blood glucose level at 60 mg/kg, po administered as single dose; assay type: functional, organism-based; design: dose 60 mg/kg
In short: (§3)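 Type 2 diabetes model: male C57BL/6 mice on high-fat diet (45% fat) for 4 weeks, STZ 80 mg/kg ip, then high-fat diet for another 4 weeks. Fasting glucose ≥11.1 mmol/L counted as diabetic. Mice fasted 12 h and randomized by weight and glucose (n = 6). Single oral dose of 30–100 mg/kg in 0.5% methylcellulose given 30 min before an oral glucose load of 1 g/kg. Glucose read by strip to 120 min; AUC0–120 min; mean ± SD.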

Mus musculus [7] = test: Hypoglycemic effect in ICR mouse assessed as reduction in glucose AUC (0 to 120 mins) at 20 mg/kg, po dosed 30 mins before oral glucose challenge by oral glucose tolerance test; assay type: functional; design: scale not given: the % may be the effect or the level left; in short: as §1
[8] = Oral bioavailability in Sprague-Dawley rat at 1 mg/kg; assay type: ADME, organism-based; settings: in vivo; in short: as §2
[9] = Half life in Sprague-Dawley rat at 1 mg/kg, po; assay type: ADME, organism-based; design: dose 1 mg/kg, route oral; settings: in vivo; in short: as §2
[10] = Cmax in Sprague-Dawley rat at 1 mg/kg, po; assay type: ADME, organism-based; design: dose 1 mg/kg, route oral; settings: in vivo; in short: as §2
[11] = Tmax in Sprague-Dawley rat at 1 mg/kg, po; assay type: ADME, organism-based; design: dose 1 mg/kg, route oral; settings: in vivo; in short: as §2
[12] = AUC (0 to 8 hrs) in Sprague-Dawley rat at 1 mg/kg, po; assay type: ADME, organism-based; design: time < 8 hr, dose 1 mg/kg, route oral; settings: plasma; in short: as §2
Mus musculus [13] = test: Antihyperglycemic effect in type 2 diabetic C57BL/6 mouse assessed as reduction in blood glucose level at 30 to 100 mg/kg, po; assay type: functional, organism-based; in short: as §3
[14] = Half life in Sprague-Dawley rat at 1 mg/kg, iv; assay type: ADME, organism-based; design: dose 1 mg/kg, route intravenous; settings: in vivo; in short: as §2

T1 sequence (O14842 whole entry): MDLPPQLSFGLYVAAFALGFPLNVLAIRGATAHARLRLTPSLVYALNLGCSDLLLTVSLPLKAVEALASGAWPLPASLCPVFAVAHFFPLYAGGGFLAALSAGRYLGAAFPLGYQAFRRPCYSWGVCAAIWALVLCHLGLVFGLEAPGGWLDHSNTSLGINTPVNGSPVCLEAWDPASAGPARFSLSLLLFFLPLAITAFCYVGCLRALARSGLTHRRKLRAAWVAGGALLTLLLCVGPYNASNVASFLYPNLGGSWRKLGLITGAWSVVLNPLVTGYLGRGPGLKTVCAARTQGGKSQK

| SMILES | Ratio [1] | EC50 [2] [nM] | Activity (Mus musculus [3]) | further results |
| --- | --- | --- | --- | --- |
| COc1cc(OCc2cccc(-c3c(C)cc(OCCCS(C)(=O)=O)cc3C)c2)ccc1OC(C)(C)C(=O)O | 1.81 | – | – | – |
| CCC(Oc1ccc(OCc2cccc(-c3c(C)cc(OCCCS(C)(=O)=O)cc3C)c2)cc1)C(=O)O (configuration not stated) | 3.04 | – | – | – |
| Cc1cc(OCCCS(C)(=O)=O)cc(C)c1-c1cccc(COc2ccc(OC(C)C(=O)O)cc2)c1 (configuration not stated) | 4.04 | 389 | Active | – |
| Cc1cc(OCCCS(C)(=O)=O)cc(C)c1-c1cccc(COc2ccc(OCC(=O)O)c(Cl)c2)c1 | 6.18 | 92.6 | Active | – |
| COc1cc(OCc2cccc(-c3c(C)cc(OCCCS(C)(=O)=O)cc3C)c2)ccc1OCC(=O)O | 2.02 | – | – | – |
| Cc1cc(OCCCS(C)(=O)=O)cc(C)c1-c1cccc(COc2ccc(OCC(=O)O)cc2)c1 | 6.04 | 121 | Active | – |
| CCc1cc(OCc2cccc(-c3c(C)cc(OCCCS(C)(=O)=O)cc3C)c2)ccc1OCC(=O)O | 3.19 | – | – | – |
| CCc1cc(OCc2cccc(-c3c(C)cc(OCCCS(C)(=O)=O)cc3C)c2)ccc1OC(C)(C)C(=O)O | 1.48 | – | – | – |
| Cc1cc(OCCCS(C)(=O)=O)cc(C)c1-c1cccc(COc2ccc(OCC(=O)O)c(F)c2)c1 | 6.42 | 62.3 | Active | clearance [4]: 1.83 mL/min/kg; Vd [5]: 0.26 L/kg; Activity (Mus musculus [6]): Active; Activity (Mus musculus [7]): 31%; bioavailability [8]: 63%; half-life [9]: 3.27 h; Cmax [10]: 1170 ng/mL; Tmax [11]: 1 h; AUC(0-t) at 8 h [12]: 5340 ng·h/mL; Activity (Mus musculus [13]): Dose-dependent effect; half-life [14]: 4.15 h |
| Cc1cc(OCCCS(C)(=O)=O)cc(C)c1-c1cccc(COc2ccc3c(c2)OC[C@H]3CC(=O)O)c1 | – | – | Active | Activity (Mus musculus [7]): 29.3% |
| Cc1cc(OCCCS(C)(=O)=O)cc(C)c1-c1cccc(COc2ccc(OC(C)(C)C(=O)O)c(Cl)c2)c1 | 3.04 | – | – | – |
| Cc1cc(OCc2cccc(-c3c(C)cc(OCCCS(C)(=O)=O)cc3C)c2)cc(C)c1OC(C)(C)C(=O)O | 1.6 | – | – | – |
| Cc1cc(OCCCS(C)(=O)=O)cc(C)c1-c1cccc(COc2ccc(OC(C)(C)C(=O)O)cc2)c1 | 2.45 | – | – | – |
| Cc1cc(OCCCS(C)(=O)=O)cc(C)c1-c1cccc(COc2ccc(OC(C)(C)C(=O)O)c(F)c2)c1 | 3.06 | – | – | – |
| Cc1cc(OCc2cccc(-c3c(C)cc(OCCCS(C)(=O)=O)cc3C)c2)ccc1OCC(=O)O | 5.64 | 153 | Active | – |
